# Source: ChEMBL document CHEMBL1156778, “Synthesis and structure-activity studies of biphenyl analogues of the tuberculosis drug (6S)-2-nitro-6-{[4-(trifluoromethoxy)benzyl]oxy}-6,7-dihydro-5H-imidazo[2,1-b][1,3]oxazine (PA-824)” (J Med Chem, 2010)
# Legend:
# [1] = system: Mycobacterium tuberculosis; assay: Antitubercular activity against Mycobacterium tuberculosis H37Rv in aerobic condition after 7 days by microplate alamar blue assay; assay type: functional; conditions: 168 h
# In short: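 M. tuberculosis H37Rv, replicating culture; 8-day microplate assay with Alamar blue added on day 7 to read growth. […] Mean of at least two independent determinations ± SD.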
# [2] = system: Mycobacterium tuberculosis; assay: Antitubercular activity against Mycobacterium tuberculosis H37Rv in anaerobic condition after 7 days by low oxygen recovery assay; assay type: functional; conditions: 168 h
# Vero = assay: Cytotoxicity against african green monkey Vero cells after 72 hrs by MTS assay; assay type: cell-based; conditions: Chlorocebus sabaeus
# In short: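 VERO cells (CCL-81), 72 h exposure, tetrazolium dye read-out.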
# [3] = Metabolic stability in pooled human liver microsomes assessed as compound remaining after 1 hr by LC-MS-MS; assay type: ADME, Microsome; conditions: read-out: Stability
# In short: (§1)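 Test compound at 1 μM with pooled CD-1 mouse or human liver microsomes (0.5 mg/mL protein) and NADPH-regenerating system (3.3 mM MgCl2, 3.3 mM G6P, 0.4 U/mL G6PD, 1.3 mM NADP+) in 75 mM phosphate, pH 7.4, 0.5% DMSO, 37 °C. Stopped at 0 and 60 min with MeCN containing metoprolol internal standard. LC-MS/MS (ESI, SRM), duplicates. % remaining = 100 × mean peak-area ratio at 60 min / at 0 min.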
# [4] = Metabolic stability in pooled CD1 mouse liver microsomes assessed as compound remaining after 1 hr by LC-MS-MS; assay type: ADME, Microsome; conditions: read-out: Stability; in short: as §1
# [5] = system: Mycobacterium tuberculosis; assay: Antitubercular activity against Mycobacterium tuberculosis H37Rv infected in BALB/c mouse assessed as ratio of lung CFU for compound to lung CFU for PA-824 at 100 mg/kg, po daily for 5 days a week for 3 weeks; assay type: functional
# [6] = system: Mycobacterium tuberculosis; assay: Antitubercular activity against Mycobacterium tuberculosis H37Rv infected in BALB/c mouse measured per mouse at 100 mg/kg, po daily for 5 days a week for 3 weeks; assay type: functional
SMILES,MIC [1] [µM],MIC [2] [µM],IC50 (Vero) [µM],remaining at 1 h [3] [%],remaining at 1 h [4] [%],fold change (FC) [5],CFU [6]
O=[N+]([O-])c1cn2c(n1)OC[C@@H](OCc1cccc(-c3cccc(OCCCO)c3)c1)C2,0.58,2.5,> 125,–,–,–,–
O=[N+]([O-])c1cn2c(n1)OC[C@@H](OCc1ccc(-c3ccc(OC(F)(F)F)cc3Cl)cc1)C2,0.04,0.78,> 125,91,86,23,390
O=[N+]([O-])c1cn2c(n1)OC[C@@H](OCc1ccccc1-c1ccc3ccccc3c1)C2,1.6,3.1,> 125,–,–,–,–
O=[N+]([O-])c1cn2c(n1)OC[C@@H](OCc1cccc(-c3cccc(C(F)(F)F)c3)c1)C2,0.34,2.9,> 125,–,–,–,–
O=[N+]([O-])c1cn2c(n1)OC[C@@H](OCc1ccc(-c3ccc(Oc4ccccc4)cc3)cc1)C2,0.04,2.7,> 125,22,48,<0.01,330000
O=[N+]([O-])c1cn2c(n1)OC[C@@H](OCc1ccc(-c3ccc(CO)cc3)cc1)C2,0.54,3.7,> 125,–,–,–,–
O=[N+]([O-])c1cn2c(n1)OC[C@@H](OCc1cccc(-c3ccc(OCCCO)cc3)c1)C2,0.36,1.5,> 125,–,–,–,–
NC(=O)c1cccc(-c2ccc(CO[C@@H]3COc4nc([N+](=O)[O-])cn4C3)cc2)c1,2.8,6.7,> 125,–,–,–,–
CS(=O)(=O)c1ccc(-c2ccc(CO[C@@H]3COc4nc([N+](=O)[O-])cn4C3)cc2)cc1,0.67,14,> 125,–,–,–,–
Nc1ccc(-c2ccc(CO[C@@H]3COc4nc([N+](=O)[O-])cn4C3)cc2)cc1,0.49,1.9,> 125,–,–,–,–
O=[N+]([O-])c1cn2c(n1)OC[C@@H](OCc1ccc(-c3ccc(Cl)c(C(F)(F)F)c3)cc1)C2,0.035,1.9,> 125,92,96,7.7,30
O=[N+]([O-])c1cn2c(n1)OC[C@@H](OCc1ccccc1-c1cccc(OC(F)(F)F)c1)C2,1.9,6.3,> 125,–,–,–,–
N#Cc1ccc(-c2ccccc2CO[C@@H]2COc3nc([N+](=O)[O-])cn3C2)cc1,8.4,19,> 125,–,–,–,–
O=[N+]([O-])c1cn2c(n1)OC[C@@H](OCc1ccccc1-c1ccccc1OC(F)(F)F)C2,1.2,6.2,> 125,–,–,–,–
N#Cc1ccc(-c2ccc(CO[C@@H]3COc4nc([N+](=O)[O-])cn4C3)cc2)cc1,0.025,0.58,> 125,95,58,3.6,4500
O=[N+]([O-])c1cn2c(n1)OC[C@@H](OCc1ccc(-c3ccc(OCCCO)cc3)cc1)C2,0.6,2.2,> 125,–,–,–,–
O=[N+]([O-])c1cn2c(n1)OC[C@@H](OCc1ccccc1-c1ccc(F)cc1)C2,1.2,3.4,> 125,–,–,–,–
O=[N+]([O-])c1cn2c(n1)OC[C@@H](OCc1cccc(-c3ccc(O)cc3)c1)C2,0.54,5.8,> 125,–,–,–,–
O=[N+]([O-])c1cn2c(n1)OC[C@@H](OCc1ccc(-c3ccc(C(F)(F)F)cc3)cc1)C2,0.03,1.4,> 125,60,85,72,1100
CC(=O)c1ccc(-c2ccccc2CO[C@@H]2COc3nc([N+](=O)[O-])cn3C2)cc1,17,36,> 125,–,–,–,–
O=[N+]([O-])c1cn2c(n1)OC[C@@H](OCc1cccc(-c3ccccc3OC(F)(F)F)c1)C2,0.46,3.3,> 125,–,–,–,–
O=[N+]([O-])c1cn2c(n1)OC[C@@H](OCc1cccc(-c3cccc(O)c3)c1)C2,0.3,3.7,> 125,–,–,–,–
